Assay results published in the M2OR odorant receptor database.

Key:
Settings in all cases: stereoisomer not certain
[1] = test system: T1, O5AN1
T1 sequence (whole entry): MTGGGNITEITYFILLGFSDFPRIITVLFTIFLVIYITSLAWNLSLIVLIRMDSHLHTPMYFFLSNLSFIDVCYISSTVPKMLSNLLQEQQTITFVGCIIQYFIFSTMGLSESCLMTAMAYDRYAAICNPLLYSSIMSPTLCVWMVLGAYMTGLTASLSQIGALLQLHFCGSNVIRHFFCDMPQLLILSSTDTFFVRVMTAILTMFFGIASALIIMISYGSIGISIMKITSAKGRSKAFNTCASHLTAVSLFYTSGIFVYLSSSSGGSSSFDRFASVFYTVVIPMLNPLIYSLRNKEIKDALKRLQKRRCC
How it was run: (§1)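 Values were gathered from published papers (main text and supplementary material), with extra details requested from the original authors when needed, and checked for typos and inconsistencies. Each receptor–molecule pair is called responsive (active) if the original authors judged the measured signal statistically different from baseline, and non-responsive (inactive) otherwise. Assay methods varied by source, often transient mammalian cell-line luciferase assays. Recorded details include cell line, G-protein, co-transfected protein and tags.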

[2] = target: T2, OR10A2 (Homo sapiens) (UniProt Q9H208)
T2 sequence (whole entry): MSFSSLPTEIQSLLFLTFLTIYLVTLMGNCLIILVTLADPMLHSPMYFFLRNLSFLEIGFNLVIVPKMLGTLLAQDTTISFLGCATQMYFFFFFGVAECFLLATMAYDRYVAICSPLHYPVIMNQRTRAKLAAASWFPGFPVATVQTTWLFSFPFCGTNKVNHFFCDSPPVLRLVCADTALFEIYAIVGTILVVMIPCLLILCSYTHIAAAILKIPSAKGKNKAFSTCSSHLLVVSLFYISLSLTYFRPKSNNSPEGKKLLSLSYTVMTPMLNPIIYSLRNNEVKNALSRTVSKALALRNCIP
How it was run: as §1

[3] = target: T3, OR10A4 (Homo sapiens) (UniProt Q9H209)
T3 sequence (whole entry): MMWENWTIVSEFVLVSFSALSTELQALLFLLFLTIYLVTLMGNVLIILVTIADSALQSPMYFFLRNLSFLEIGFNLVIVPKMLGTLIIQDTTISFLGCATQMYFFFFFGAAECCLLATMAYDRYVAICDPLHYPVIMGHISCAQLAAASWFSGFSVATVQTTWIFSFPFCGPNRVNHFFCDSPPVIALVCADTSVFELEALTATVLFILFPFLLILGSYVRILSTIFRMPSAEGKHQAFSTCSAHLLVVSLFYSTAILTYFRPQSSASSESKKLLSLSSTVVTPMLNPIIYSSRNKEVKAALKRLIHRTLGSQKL
How it was run: as §1

[4] = target: T4, OR10A5 (Homo sapiens) (UniProt Q9H207)
T4 sequence (whole entry): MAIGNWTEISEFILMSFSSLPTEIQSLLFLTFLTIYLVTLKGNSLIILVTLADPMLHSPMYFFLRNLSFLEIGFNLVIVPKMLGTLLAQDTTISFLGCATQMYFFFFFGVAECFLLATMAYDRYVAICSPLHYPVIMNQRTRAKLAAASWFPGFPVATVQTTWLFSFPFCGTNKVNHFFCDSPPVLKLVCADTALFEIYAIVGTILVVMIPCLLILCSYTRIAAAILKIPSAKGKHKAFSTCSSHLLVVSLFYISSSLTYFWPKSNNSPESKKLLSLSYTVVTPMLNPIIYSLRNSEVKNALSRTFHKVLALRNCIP
How it was run: as §1

[5] = target: T5, OR10A6 (Homo sapiens) (UniProt Q8NH74)
T5 sequence (whole entry): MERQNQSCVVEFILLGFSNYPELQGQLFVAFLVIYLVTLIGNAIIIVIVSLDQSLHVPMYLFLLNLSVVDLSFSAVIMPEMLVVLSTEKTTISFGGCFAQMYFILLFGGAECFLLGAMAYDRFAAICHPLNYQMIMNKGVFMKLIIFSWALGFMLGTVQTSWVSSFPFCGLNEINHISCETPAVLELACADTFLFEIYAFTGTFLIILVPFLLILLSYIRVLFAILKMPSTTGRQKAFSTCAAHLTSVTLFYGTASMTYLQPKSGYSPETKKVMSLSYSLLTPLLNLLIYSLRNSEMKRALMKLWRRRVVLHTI
How it was run: as §1

[6] = target: T6, OR10A7 (Homo sapiens) (UniProt Q8NGE5)
T6 sequence (whole entry): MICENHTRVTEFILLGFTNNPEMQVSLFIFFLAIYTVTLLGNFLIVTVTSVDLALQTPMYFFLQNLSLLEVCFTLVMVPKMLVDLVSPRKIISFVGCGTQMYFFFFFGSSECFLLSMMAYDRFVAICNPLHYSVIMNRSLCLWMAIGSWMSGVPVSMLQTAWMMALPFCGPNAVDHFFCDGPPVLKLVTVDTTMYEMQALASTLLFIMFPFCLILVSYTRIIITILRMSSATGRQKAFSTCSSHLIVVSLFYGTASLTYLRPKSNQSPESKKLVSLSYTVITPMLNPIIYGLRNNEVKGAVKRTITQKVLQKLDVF
How it was run: as §1

[7] = target: OR10AC1 (Homo sapiens) (UniProt Q8NH08)
How it was run: as §1

[8] = target: T7, OR10AD1 (Homo sapiens) (UniProt Q8NGE0)
T7 sequence (whole entry): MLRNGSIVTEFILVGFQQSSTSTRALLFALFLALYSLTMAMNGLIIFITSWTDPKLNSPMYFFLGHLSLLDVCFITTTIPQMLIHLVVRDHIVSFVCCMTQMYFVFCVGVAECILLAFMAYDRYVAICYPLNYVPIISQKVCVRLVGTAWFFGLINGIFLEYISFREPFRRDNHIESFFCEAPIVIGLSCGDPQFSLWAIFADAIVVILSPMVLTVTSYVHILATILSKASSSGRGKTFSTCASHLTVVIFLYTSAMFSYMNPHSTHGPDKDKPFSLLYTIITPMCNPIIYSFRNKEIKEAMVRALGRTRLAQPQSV
How it was run: as §1

[9] = target: T8, OR10AG1 (Homo sapiens) (UniProt Q8NH19)
T8 sequence (whole entry): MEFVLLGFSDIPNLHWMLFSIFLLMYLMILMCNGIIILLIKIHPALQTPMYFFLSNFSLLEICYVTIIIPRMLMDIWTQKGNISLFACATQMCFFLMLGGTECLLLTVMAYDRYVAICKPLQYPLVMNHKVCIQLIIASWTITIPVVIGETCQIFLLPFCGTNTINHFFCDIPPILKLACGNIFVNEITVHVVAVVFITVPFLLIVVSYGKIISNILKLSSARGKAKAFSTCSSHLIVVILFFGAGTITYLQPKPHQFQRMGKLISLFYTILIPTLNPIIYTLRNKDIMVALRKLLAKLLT
How it was run: as §1

[10] = target: T9, OR10C1 (Homo sapiens) (UniProt Q96KK4)
T9 sequence (whole entry): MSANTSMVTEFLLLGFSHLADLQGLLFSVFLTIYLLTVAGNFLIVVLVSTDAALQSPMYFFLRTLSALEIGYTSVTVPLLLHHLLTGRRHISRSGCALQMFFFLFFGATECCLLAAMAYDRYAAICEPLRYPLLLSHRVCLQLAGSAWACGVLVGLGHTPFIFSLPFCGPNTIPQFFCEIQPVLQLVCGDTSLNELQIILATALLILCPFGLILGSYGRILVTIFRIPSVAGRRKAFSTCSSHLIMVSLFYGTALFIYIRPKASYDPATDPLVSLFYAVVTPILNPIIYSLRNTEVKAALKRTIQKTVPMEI
How it was run: as §1

Measured: odorant receptor agonist call

Sequence of OR10AC1 (Homo sapiens) (Q8NH08 whole entry): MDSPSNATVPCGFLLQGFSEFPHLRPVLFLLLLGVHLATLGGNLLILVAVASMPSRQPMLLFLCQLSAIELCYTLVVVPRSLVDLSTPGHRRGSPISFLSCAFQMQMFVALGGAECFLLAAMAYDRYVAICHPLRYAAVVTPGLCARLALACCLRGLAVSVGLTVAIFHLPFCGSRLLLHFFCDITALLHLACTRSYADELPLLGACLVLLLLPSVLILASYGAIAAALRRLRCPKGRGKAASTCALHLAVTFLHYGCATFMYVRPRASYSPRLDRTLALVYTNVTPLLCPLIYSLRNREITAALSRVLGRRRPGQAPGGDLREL

CC1CCCCCCCCCCCCC(=O)C1 (stereo not given)
active: [1]
inactive: all other assays above
